Results as given in ChEMBL document CHEMBL5715946 (Chem Biol, 2010).
Activity calls are given as the source filed them. The rule behind the calls is not given here.

Columns and labels:
[1] = molecular target: Macrophage migration inhibitory factor (Rattus norvegicus) (UniProt P30904); assay: Inhibition of recombinant rat MIF expressed in Escherichia coli BL21 (DE3) assessed as reduction in tautomerase activity at 30 uM using L-dopachrome carboxy-methyl ester as substrate by spectrophotometry relative to control
Macrophage migration inhibitory factor (Rattus norvegicus), sequence (P30904 2-115 limits assumed): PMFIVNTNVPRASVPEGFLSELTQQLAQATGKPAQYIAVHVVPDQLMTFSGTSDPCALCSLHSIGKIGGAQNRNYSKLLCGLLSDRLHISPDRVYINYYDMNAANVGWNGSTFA
How it was run: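 Purified recombinant rat MIF tautomerase assayed with purified L-dopachrome carboxy-methyl ester as substrate in pH 6.0 buffer; rate taken over the initial 30 s. Mean ± SD, n = 4.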

[2] = Upregulation of glutathione S-transferase Yc1 subunit gene expression in serum-deprived neonatal Wistar rat cardiomyocyte at 0.37 uM incubated for 21 hrs by microarray analysis relative to control; assay type: functional, Cardiac muscle cell
How it was run: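 Primary neonatal rat cardiomyocytes, isolated by proteinase digestion with preplating to deplete nonmyocytes, cultured in serum-free medium with or without 0.37 μM compound for 21 hr. Total RNA was recovered and global expression profiled on an Affymetrix GeneChip rat genome U34A array (about 7000 known genes). Change is relative to untreated cells.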

Homo sapiens = organism: Homo sapiens; assay: Binding affinity to BTZO-12 sensor chip immobilized recombinant human N-terminal His-tagged MIF C59S mutant expressed in Escherichia coli BL21 (DE3) by SPR analysis
How it was run: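 Sensor chip carrying immobilized BTZO-12; MIF (wild type or point mutants) passed over it and specific binding monitored by surface plasmon resonance.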

[3] = Upregulation of UDP glucuronosyltransferase, exon 1 gene expression in serum-deprived neonatal Wistar rat cardiomyocyte at 0.37 uM incubated for 21 hrs by microarray analysis relative to control; assay type: functional, Cardiac muscle cell
How it was run: (§1)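 Primary neonatal rat cardiomyocytes cultured with or without 0.37 μM compound in serum-free medium for 21 hr. Total RNA profiled on the rat genome U34A GeneChip array (about 7000 known genes).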

[4] = Upregulation of NAD(P)H-menadione oxidoreductase gene expression in serum-deprived neonatal Wistar rat cardiomyocyte at 0.37 uM incubated for 21 hrs by microarray analysis relative to control; assay type: functional, Cardiac muscle cell; how it was run: as §1
[5] = Upregulation of 3-methylcholanthrene-inducible UDP-glucuronosyltransferase gene expression in serum-deprived neonatal Wistar rat cardiomyocyte at 0.37 uM incubated for 21 hrs by microarray analysis relative to control; assay type: functional, Cardiac muscle cell; how it was run: as §1
[6] = Upregulation of 3-methylcholanthrene-inducible truncated UDP-glucuronosyl transferase gene expression in serum-deprived neonatal Wistar rat cardiomyocyte at 0.37 uM incubated for 21 hrs by microarray analysis relative to control; assay type: functional, Cardiac muscle cell; how it was run: as §1
[7] = tested on: Antioxidant response element; assay: Induction of ARE-mediated HO-1 mRNA expression in MIF siRNA transfected rat H9c2 cells at 3 uM measured after 24 hrs by RT-qPCR analysis; assay type: cell-based
How it was run: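 H9c2 cells transfected with MIF siRNA or control siRNA (100 nM, Oligofectamine), then treated with 3 μM compound with or without 0.8 μM rMIF for 24 hr. GST Ya and HO-1 mRNA by real-time qPCR; mean ± SD, n = 3. MIF effect on drug efficacy tested by Aspin-Welch test.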

[8] = molecular target: Macrophage migration inhibitory factor (Rattus norvegicus) (UniProt P30904); assay: Induction of MIF-stimulated ARE activity in rat H9c2 cells assessed as increase in HO-1 expression at 3 uM incubated for 6 hrs by RT-qPCR analysis; assay type: cell-based

SMILES: O=c1nc(-c2ccccn2)sc2ccccc12 [BTZO-1]
- inhibition [1]: 13%
- fold change (FC) [2]: 2.1
- Activity (Homo sapiens): Active
- fold change (FC) [3]: 5
- fold change (FC) [4]: 2.8
- fold change (FC) [5]: 2.1
- fold change (FC) [6]: 2.2
- Activity [7]: inactive
- Activity [8]: Active
